The nature of assay [1]: inhibitors of TNFa-induced NFkB p65 translocation, primary screen, imaging, HUVEC, MLSMR starter and 10KST1 sets (AID 438;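 active means inhibition above 20% together with a positive visual image hit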;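 further: compound added about 3h40 before a 20 min TNFalpha stimulation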;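 on inhibition: signal is the nuclear over cytoplasmic p65 intensity ratio per well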). Conditions: HUVEC TNFa-induced p65 nuclear translocation; cell count: measured here: nuclei count (cytotoxicity indicator), at 2.08 µM; inhibition: at 2 µM, stronger effect = higher value, 0% TNFa-plus-vehicle, 100% no-TNFa wells.
The nature of assay [2]: endothelial E-selectin expression blockers – imaging, HUVEC, immunofluorescence, MLSMR starter and 10KST1 sets, primary screen (AID 487;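 active means visually confirmed hit in the image check and inhibition above 20%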;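 on inhibition: signal is fraction of cell area covered by stained E-selectin grains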;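 on nuclei count: 100% = median nuclei count of all wells on the same plate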). Conditions: HUVEC TNFalpha-induced E-selectin immunofluorescence imaging, at 2 µM; inhibition: stronger effect = higher value; nuclei count: measured here: cell number, toxicity.
Assay [3] is described as follows: Primary imaging screen for DUSP6 inhibitors that restore phospho-Erk in transfected HeLa cells, chemical complementation (AID 609;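 active means compounds giving at least 50% inhibition in the cell-based MKP-3 phosphatase rescue imaging test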;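 on inhibition: phospho-Erk level distribution per well compared with pooled transfected vehicle control wells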). Conditions: HeLa MKP-3 transfected, phospho-Erk imaging KS statistic, at 10 µM, cells stimulated with TPA for 15 min.
Assay [4] deals with Dual specificity protein phosphatase 6 (Homo sapiens) (UniProt Q16828). The description is as above. Conditions: HeLa MKP-3 transfected, phospho-Erk imaging KS statistic; at 10 µM; stronger effect = higher value; cells stimulated with TPA for 15 min.
Dual specificity protein phosphatase 6 (Homo sapiens), sequence (Q16828 whole entry, looked up): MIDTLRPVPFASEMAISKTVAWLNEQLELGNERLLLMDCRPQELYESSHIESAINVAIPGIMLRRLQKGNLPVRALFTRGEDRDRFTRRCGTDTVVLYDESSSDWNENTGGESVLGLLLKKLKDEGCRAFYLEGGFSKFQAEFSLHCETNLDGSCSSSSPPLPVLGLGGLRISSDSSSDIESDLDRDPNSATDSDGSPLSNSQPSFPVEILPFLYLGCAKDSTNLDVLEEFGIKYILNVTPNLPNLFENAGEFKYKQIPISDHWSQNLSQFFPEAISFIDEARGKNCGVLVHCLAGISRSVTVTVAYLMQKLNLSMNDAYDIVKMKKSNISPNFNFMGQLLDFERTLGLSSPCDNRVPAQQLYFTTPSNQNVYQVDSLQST
Assay [5] concerns the target Voltage-gated potassium channel subunit beta-2 (Rattus norvegicus) (UniProt P62483). Description: inhibitors of rat Kvbeta2 reductase activity – biochemical, NADPH fluorescence, primary screen (AID 622).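 Further: slope of raw intensity against log time taken from 70 to 1610 s.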 Conditions: recombinant KvBeta, 4-cyanobenzaldehyde reduction, at 10 µM, stronger effect = higher value.
The target is the same in assay [6]. Kind of assay: enhancers of rat Kvbeta2 NADPH turnover – biochemical, NADPH fluorescence, primary screen (AID 623;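 active means NADPH fluorescence slope more negative than the mean of all samples by about 3 SD, 99.7% confidence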;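 further: fluorescence intensity change per second fitted from 20 to 320 s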). Conditions: Recombinant KvBeta, NADPH fluorescence decrease slope, 10 min; at 10 µM; stronger effect = lower value.
The target in assay [7] is Alpha-2C adrenergic receptor (Homo sapiens) (UniProt P18825). Description: compounds altering alpha2C-coupled GIRK flux – cell-based, HEK293 alpha2C/GIRK1/2, thallium flux, primary screen (AID 624;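 active means fluorescence slope after compound addition differing from the mean of all screened samples at 99.7% confidence, in either direction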;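 further: slope of fluorescence ratio to pre-addition baseline per second over 15 to 24 s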). Particulars: thallium flux BTC fluorescence, at 10 µM, actives lie on both sides.
Alpha-2C adrenergic receptor (Homo sapiens), sequence (P18825 whole entry, looked up): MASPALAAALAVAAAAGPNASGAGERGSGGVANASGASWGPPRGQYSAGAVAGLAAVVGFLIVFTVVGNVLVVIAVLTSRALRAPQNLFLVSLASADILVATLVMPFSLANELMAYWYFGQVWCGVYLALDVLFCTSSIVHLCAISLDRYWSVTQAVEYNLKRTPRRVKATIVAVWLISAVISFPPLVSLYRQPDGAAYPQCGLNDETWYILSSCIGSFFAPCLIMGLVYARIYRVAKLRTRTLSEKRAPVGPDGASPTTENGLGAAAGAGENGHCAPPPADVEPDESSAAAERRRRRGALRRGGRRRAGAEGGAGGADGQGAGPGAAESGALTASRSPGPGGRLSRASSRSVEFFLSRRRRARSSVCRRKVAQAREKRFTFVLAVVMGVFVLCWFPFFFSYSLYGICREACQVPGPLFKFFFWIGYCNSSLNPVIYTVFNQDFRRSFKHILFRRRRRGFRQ
A short description of assay [8]: inhibitors of larval lipid processing in zebrafish, primary screen, whole organism, PED6 fluorescence, gall bladder and intestine (AID 686;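 active means a full or partial loss of lipid-probe fluorescence in the fish gall bladder, intestine or both, judged by eye; inactive means no fluorescence loss, or compound toxic to the fish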;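 further: larvae 5 to 7 days old with five fish per well; signal comes from phospholipase A2 cleavage of quenched PED6 carried via bile; overnight exposure to compound and PED6 before scoring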). Particulars: Zebrafish larvae PED6 lipid processing, fluorescence scoring; screened at 20 µM (by protocol). The essentials:
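system = live zebrafish larvae aged 5-7 days, whole organism | probe or stimulus = ingested quenched lipid PED6 at 100 nM | doses = 20 µM single dose | timing = overnight exposure | detection = fluorescence microscopy with visual scoring of gall bladder and intestine | read-out = visual per-well fluorescence inhibition score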

Assay [9] is described as follows: loss of swimming-algae plug formation – whole organism, Chlamydomonas reinhardtii, WT vs cilia-less mutant, absorbance, 96-well, primary screen (AID 463189;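 active means inhibition at or above 50% relative to wild type and mutant plate controls; inactive means inhibition below 50%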;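 further: 0% = wild type cc124 cells in DMSO and 100% = ciliumless bld1 mutant cells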). Conditions: Chlamydomonas reinhardtii gravitaxis, OD600 absorbance, 2 days; at 10 µM; stronger effect = higher value.
[10] abbreviates: measured here: cell density z-score.
Setting [11] is: measured here: nuclear c-Myc green intensity z-score.
Where [12] appears, read: measured here: nuclear pErk red intensity z-score, stronger effect = higher value.

For orientation: inhibition means the change of the read-out against control, counted positive when it falls.

Structures are written as SMILES. Calls of active or inactive are those of the source.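 How the source made its calls, unless noted: active means fluorescence slope higher than the sample average by over 3 SD (cut at about -0.22 in these data, passing the limit was not always enough); inactive means the rest.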

Voltage-gated potassium channel subunit beta-2 (Rattus norvegicus), sequence (P62483 whole entry, looked up): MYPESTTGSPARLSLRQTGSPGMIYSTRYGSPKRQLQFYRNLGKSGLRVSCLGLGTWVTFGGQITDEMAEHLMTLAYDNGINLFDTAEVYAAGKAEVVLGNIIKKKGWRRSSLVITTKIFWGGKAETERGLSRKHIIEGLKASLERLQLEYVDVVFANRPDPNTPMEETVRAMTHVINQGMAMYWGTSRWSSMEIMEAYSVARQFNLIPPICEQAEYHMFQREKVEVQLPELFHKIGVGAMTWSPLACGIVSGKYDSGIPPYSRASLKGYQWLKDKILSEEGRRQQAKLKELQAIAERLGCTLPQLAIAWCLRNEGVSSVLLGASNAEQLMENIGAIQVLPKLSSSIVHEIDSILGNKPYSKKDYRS

Turning to `CCOC(=O)COc1nc(N(C)C)nc(N(C)C)n1`, the cell count in assay [1] was found to be 634. Besides, the inhibition is -15% (inactive) in assay [1], -349% (inactive) in assay [2], 7.48% (inactive) in assay [4] and -0.47% (inactive) in assay [9]. The molecule also displayed a nuclei count in assay [2] of 183%. Further, the z-score in [3] (setting [10]) was 0.237; in [3] (setting [11]) it was 0.0213; in [3] (setting [12]), 0.713. Further, the fluorescence slope in assay [5] was -0.492 (inactive). In addition, in assay [6], the NADPH fluorescence slope was -0.000101 (inactive). For the same molecule, the slope in assay [7] was 0.00583 (inactive). Moreover, the molecule was classed as inactive in [8].
As to `COC(=O)c1[nH]c2cc(OC)ccc2c1NC(=O)CN1CCC(C(N)=O)CC1`, the cell count in assay [1] came to 363. Further, the inhibition in [1] was 2.6% (inactive); in assay [2], 14.4% (inactive); in assay [4] it was 9.42% (inactive); in assay [9], 25.6% (inactive). For the same molecule, the nuclei count in [2] is 134%. Further, the results for the z-score in [3] (setting [10]), in assay [3] (setting [11]) and in assay [3] (setting [12]) were 0.612, -0.732 and -0.532, respectively. In addition, in assay [5], the fluorescence slope was -0.434 (inactive). For the same molecule, the NADPH fluorescence slope in assay [6] was -0.000147 (inactive). The slope in [7] is 0.00651 (inactive). Besides, in assay [8], the outcome was inactive.
Take `COC(=O)C1=C(C)N=C2SC(C)C(=O)N2C1c1cccc(F)c1` (centres undefined): the cell count in assay [1] was 346. Besides, the inhibition was -0.4% (inactive) in assay [1], -96.3% (inactive) in assay [2], 12.3% (inactive) in assay [4] and -8.16% (inactive) in assay [9]. In assay [2], this molecule showed a nuclei count of 129%. The z-score was 0.762 in assay [3] (setting [10]), -0.181 in assay [3] (setting [11]) and -0.313 in [3] (setting [12]). For the same molecule, the fluorescence slope in assay [5] was -0.485 (inactive). The NADPH fluorescence slope in assay [6] was -4.6e-05 (inactive). For the same molecule, the slope in [7] is 0.00444 (inactive). Besides, in [8], the molecule was called inactive.
Consider `C=CCn1c(-c2ccccc2)n[nH]c1=S`, for which the cell count in assay [1] was 492. Also, the inhibition in [1] is -1.5% (inactive); in assay [2], 71% (active); in [4] it was 4.25% (inactive); in assay [9], 5.46% (inactive). In addition, the nuclei count in assay [2] came to 124%. The results for the z-score in assay [3] (setting [10]), in [3] (setting [11]) and in assay [3] (setting [12]) were -1.14, 2.62 and -0.366, respectively. The fluorescence slope in [5] is -0.512 (inactive). Also, in assay [6], the NADPH fluorescence slope is -0.000177 (inactive). For the same molecule, the slope in [7] was 0.00512 (inactive). For the same molecule, the call in [8] was inactive.
Turning to `CN(C)S(=O)(=O)Nc1ccc(NS(=O)(=O)N(C)C)c(S(=O)(=O)c2ccccc2)c1`, the cell count in [1] was 341. In addition, the inhibition in assay [1] was -11.9% (inactive); in [2], -131% (inactive); in assay [4], 7.73% (inactive); in assay [9] it was -7.02% (inactive). In addition, the nuclei count in [2] stood at 99.4%. In addition, the z-score was -0.765 in assay [3] (setting [10]), 0.48 in [3] (setting [11]) and -2.08 in assay [3] (setting [12]). For the same molecule, the fluorescence slope in assay [5] was -0.495 (inactive). The NADPH fluorescence slope in assay [6] is -0.000114 (inactive). Moreover, the slope in assay [7] was 0.00381 (inactive). For the same molecule, the call in assay [8] was inactive.
As to `Nc1ccc2c(c1)N1CCN=C1S2`, in assay [1], the cell count was found to be 646. Moreover, the inhibition was -9.1% (inactive) in assay [1], -53.2% (inactive) in assay [2], -0.159% (inactive) in assay [4] and 24% (inactive) in assay [9]. The molecule further returned a nuclei count in assay [2] of 169%. The z-score in assay [3] (setting [10]) was 1.6; in assay [3] (setting [11]), -0.44; in assay [3] (setting [12]), 0.246. Also, the fluorescence slope in assay [5] is -0.545 (inactive). Besides, the NADPH fluorescence slope in assay [6] is -9.2e-05 (inactive). Besides, the slope in assay [7] is 0.00512 (inactive). The call in assay [8] was inactive.
As to `COC(=O)c1ccc(Nc2cc(C)nc(-c3ccccc3O)n2)cc1`, the cell count in assay [1] was found to be 598. The inhibition in assay [1] was -2.7% (inactive); in assay [2], -66.3% (inactive); in [4], 1.9e-07% (inactive); in [9], 17.7% (inactive). The molecule further came in with a nuclei count in [2] of 140%. For the same molecule, the z-score in [3] (setting [10]) is 0.899; in assay [3] (setting [11]), 0.0889; in assay [3] (setting [12]), -0.242. The fluorescence slope in assay [5] was -0.106 (inactive). For the same molecule, the NADPH fluorescence slope in assay [6] was 2.6e-07 (inactive). Further, in [7], the slope is 0.00449 (inactive). The molecule was called inactive in assay [8].
For the molecule `Fc1ccc2[nH]c3c(N4CCN(Cc5ccc6c(c5)OCO6)CC4)ncnc3c2c1`, the cell count in assay [1] was 523. Besides, the inhibition in assay [1] is -4.5% (inactive); in assay [2], -93.3% (inactive); in assay [4] it was -1.12% (inactive); in assay [9], 58.4% (active). For the same molecule, in [2], the nuclei count was found to be 169%. Also, the z-score in [3] (setting [10]) is 0.499; in assay [3] (setting [11]) it was 0.133; in assay [3] (setting [12]), -0.391. Besides, in assay [5], the fluorescence slope is -0.311 (inactive). In assay [6], the NADPH fluorescence slope is 3.2e-05 (inactive). Also, the slope in [7] was 0.00448 (inactive). For the same molecule, in assay [8], the outcome is “inactive; toxic”.
As for `CCC1SC(N)=NC1=O` (centres undefined), the cell count in [1] came to 522. The inhibition in [1] was -23.4% (inactive); in [2], -58.7% (inactive); in assay [4] it was -15% (inactive); in [9], 13.5% (inactive). The nuclei count in assay [2] is 182%. Besides, the z-score in assay [3] (setting [10]) is -1.82; in [3] (setting [11]), 1.35; in [3] (setting [12]), 1.78. In addition, the fluorescence slope in assay [5] was -0.405 (inactive). Also, the NADPH fluorescence slope in assay [6] is -7.4e-05 (inactive). The slope in assay [7] was 0.00536 (inactive). Moreover, the molecule was called inactive in [8].
In the case of `CC(C)C(C(=O)Nc1ncn[nH]1)N1C(=O)c2ccccc2C1=O` (centres undefined), the cell count in [1] was 520. Further, the inhibition was -7% (inactive) in assay [1], -28.4% (inactive) in [2], -4.27% (inactive) in assay [4] and 0.44% (inactive) in assay [9]. Further, the nuclei count in assay [2] amounted to 121%. Further, the figures for the z-score in assay [3] (setting [10]), in assay [3] (setting [11]) and in [3] (setting [12]) were -1.38, 0.141 and 1.7, respectively. Besides, the fluorescence slope in assay [5] is -0.47 (inactive). The NADPH fluorescence slope in [6] is -7.2e-06 (inactive). Also, in assay [7], the slope is 0.0054 (inactive). In addition, in assay [8], the molecule was classed as inactive.
With `c1coc(-c2nnc3sc(Cc4cccs4)nn23)c1`, the cell count in assay [1] amounted to 593. For the same molecule, the inhibition in assay [1] was -3.5% (inactive); in [2] it was 60.4% (inactive); in [4] it was -13.3% (inactive); in [9], 5.83% (inactive). Besides, in assay [2], the nuclei count was found to be 98.5%. Also, the z-score in assay [3] (setting [10]) was 0.488; in assay [3] (setting [11]), -1.26; in [3] (setting [12]), -0.189. Further, the fluorescence slope in [5] is -0.5 (inactive). In addition, the NADPH fluorescence slope in assay [6] was -4.8e-06 (inactive). For the same molecule, the slope in [7] was 0.00451 (inactive). The result in assay [8] was inactive.
With `CC(=O)C1=C(O)C(=O)N(c2cccc(C(=O)O)c2)C1c1ccccc1F` (centres undefined), in assay [1], the cell count stood at 545. In addition, the inhibition in assay [1] was -2.4% (inactive); in assay [2], -73.9% (inactive); in assay [4], -9.66% (inactive); in [9], 3.92% (inactive). Besides, the nuclei count in [2] amounted to 156%. Further, the z-score was -0.336 in assay [3] (setting [10]), 0.7 in assay [3] (setting [11]) and 0.539 in assay [3] (setting [12]). Also, the fluorescence slope in [5] was -0.505 (inactive). For the same molecule, the NADPH fluorescence slope in [6] was -4.6e-05 (inactive). The slope in assay [7] was 0.00649 (inactive). Moreover, the outcome in [8] was inactive.
On to `O=C1[C@@H]2[C@H](C(=O)N1O)[C@H]1C=C[C@@H]2C1`, for which the cell count in [1] was 468. Besides, the inhibition in assay [1] is -1% (inactive); in [2] it was -174% (inactive); in [4] it was 1.04% (inactive); in assay [9], 2.48% (inactive). In assay [2], this molecule came in with a nuclei count of 209%. The z-score was -1.39 in assay [3] (setting [10]), 1.02 in assay [3] (setting [11]) and 0.777 in [3] (setting [12]). The fluorescence slope in assay [5] was -0.392 (inactive). In assay [6], the NADPH fluorescence slope was -1.7e-05 (inactive). Besides, in [7], the slope is 0.00509 (inactive). The outcome in assay [8] was inactive.

The values are drawn from PubChem BioAssay.
